In the library only some 0.64% were active in any assay of this set; here they are far more common.
PMI act hi M6P: PMI (human) activation, high substrate; activation factor at 20 µM; coupled PMI enzyme assay, resazurin fluorescence, 20 min; hits give high values; 1 = untreated enzyme, 0 = substrate-free blank; hit rate 0.34% among 190,000; P34949; AID 1216;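 active = activation factor of 2 or more at 20 µM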
Target sequence (P34949 whole entry, looked up): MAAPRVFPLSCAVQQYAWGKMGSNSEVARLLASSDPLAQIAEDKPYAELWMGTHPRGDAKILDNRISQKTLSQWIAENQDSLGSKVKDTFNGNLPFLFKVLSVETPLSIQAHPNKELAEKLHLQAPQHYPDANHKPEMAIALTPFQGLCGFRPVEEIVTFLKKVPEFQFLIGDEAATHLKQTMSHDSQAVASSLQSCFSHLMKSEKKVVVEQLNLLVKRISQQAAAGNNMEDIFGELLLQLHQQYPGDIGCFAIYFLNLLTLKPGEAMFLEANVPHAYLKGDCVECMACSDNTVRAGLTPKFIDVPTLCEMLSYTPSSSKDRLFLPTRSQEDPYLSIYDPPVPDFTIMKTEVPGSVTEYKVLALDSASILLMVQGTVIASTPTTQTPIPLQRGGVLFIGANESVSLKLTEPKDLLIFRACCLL
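Material: human phosphomannose isomerase with PGI, G6PDH, diaphorase coupling enzymes. Quantity: 15 ng/mL PMI. Medium: HEPES pH 7.4 buffer with MgCl2 and Tween-20. Reagent: Near-saturating mannose-6-phosphate, 1.0 mM. Compound: 20 µM single dose. Times: enzyme reaction with compound 20 min at room temperature. Detection: resorufin fluorescence at Ex 544/Em 590 nm.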
PMI activator: increases human mannose-6-phosphate isomerase activity | purified human PMI, coupled resazurin fluorescence, 20 min; hits give high values; 1 = vehicle control, 0 substrate-free wells | activation factor at 20 µM | hit rate 0.005% among 190,000 | AID 1214;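 active = activation factor of 2 or more at 20 µM, relative to plate controls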
TNAP act hiacc: TNAP (human) activation, high acceptor; 200,000 tested, under 10 active; activation factor at 20 µM; P05186; purified TNAP, CDP-star luminescence, 1 M DEA, 30 min; hits give high values; 0 = EDTA background, 1 = DMSO-only activity;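 active = activation factor at least 2 at 20 µM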
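system = human TNAP | amount = enzyme diluted 1/800 final | reagent = 100 µM CDP-star substrate | signal = luminescent substrate turnover signal | dosing = one dose, 20 µM | benchmarks = EDTA negative control, DMSO positive control | measure = activation factor | timing = 30 min reaction, room temperature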
TNAP inh no acc: blocks human TNAP activity with no phosphate acceptor present | purified TNAP, CDP-star luminescence, 30 min | hit rate 0.26% among 200,000 | AID 1012 | inhibition, % at 20 µM | P05186;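 active = tissue-nonspecific alkaline phosphatase inhibition above about 50% at 20 µM in the single-dose screen, limit read from the data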;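 also: 0% = DMSO negative control and 100% = EDTA positive control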
TNAP inh hi DEA: blocks human TNAP under high phosphate acceptor concentration. P05186. purified TNAP, CDP-star luminescence, 1 M DEA. inhibition, % at 20 µM. hit rate 0.03% among 200,000. AID 1135;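 active = over 50% inhibition of tissue-nonspecific alkaline phosphatase at 20 µM in the single-dose screen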;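 also: plate controls were DMSO wells for no effect and EDTA-quenched wells as full inhibition for full effect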
* hit, by the source's call.

Screening NNc1ccccc1C(F)(F)F returned PMI act hi M6P 3.1*, PMI activator 2*, TNAP act hiacc 1, TNAP inh no acc -26 and TNAP inh hi DEA -3.
O=[N+]([O-])c1cccc(N/N=C/c2cc([N+](=O)[O-])ccc2O)c1 was read as PMI act hi M6P 1, PMI activator 1.1, TNAP act hiacc 0.8, TNAP inh no acc 13 and TNAP inh hi DEA 16.
For COc1ccc(C(=O)C2CCCN(C(=O)c3noc4c3CCCC4)C2)c(C)c1 (configuration not stated) the results were PMI act hi M6P 0.9, PMI activator 0.9, TNAP act hiacc 1.1, TNAP inh no acc -13 and TNAP inh hi DEA -6.
Screening CCOC(=O)C1=C(C)NC2=C(C(=O)CC(C)(C)C2)C1c1ccc2c(c1)CCCN2C (configuration not stated) returned PMI act hi M6P 2*, PMI activator 1.5, TNAP act hiacc 1, TNAP inh no acc -4 and TNAP inh hi DEA 1.
Screening O=C(N/N=C/c1ccco1)c1cc(-c2ccccc2)n[nH]1 returned PMI act hi M6P 0.9, PMI activator 0.9, TNAP act hiacc 0.8, TNAP inh no acc 93* and TNAP inh hi DEA 22.
For CSc1nc(-c2ccccc2)nn1S(=O)(=O)c1ccccc1 the results were PMI act hi M6P 1.1, PMI activator 1.1, TNAP act hiacc 1, TNAP inh no acc 54* and TNAP inh hi DEA -3.
Screening COCCN1Cc2cccc(C(=O)NC(C)c3cccs3)c2C1=O (configuration not stated) returned PMI act hi M6P 1, PMI activator 1, TNAP act hiacc 1, TNAP inh no acc -23 and TNAP inh hi DEA -4.
Screening CCc1ccc(-c2cn3nc(C)c(C)nc3n2)cc1 returned PMI act hi M6P 2.2*, PMI activator 1.8, TNAP act hiacc 1, TNAP inh no acc -19 and TNAP inh hi DEA -5.
`CC(C)CCN1CCN(Cc2nc(-c3ccc(F)cc3)cs2)CC1CCO` (configuration not stated) gave PMI act hi M6P 1, PMI activator 0.9, TNAP act hiacc 1, TNAP inh no acc -6 and TNAP inh hi DEA -2.
For CC(C)C(=O)n1nc(-c2cccnc2)nc1NCc1cccs1 the results were PMI act hi M6P 1, PMI activator 1, TNAP act hiacc 1, TNAP inh no acc 42 and TNAP inh hi DEA -2.
CC(C)NC[C@@H](O)c1ccc(O)c(O)c1 was read as PMI act hi M6P 0.4, PMI activator 0.3, TNAP act hiacc 0.9, TNAP inh no acc 71* and TNAP inh hi DEA 9.
COc1ccc(/C=N/Nc2ccc(C(=O)O)cc2)cc1Br was read as PMI act hi M6P 2.5*, PMI activator 1.8, TNAP act hiacc 1, TNAP inh no acc -10 and TNAP inh hi DEA -3.
`CN(NC(=O)/C=C/C(=O)O)c1ncc(C(F)(F)F)cc1Cl` gave PMI act hi M6P 1.1, PMI activator 1.2, TNAP act hiacc 0.9, TNAP inh no acc 0 and TNAP inh hi DEA 5.
`CC1(C)Cc2[nH]c(=S)c(C#N)cc2CO1` gave PMI act hi M6P 1.5, PMI activator 1.4, TNAP act hiacc 1.1, TNAP inh no acc -10 and TNAP inh hi DEA -5.
Screening CCn1c(C)cs/c1=N\C(=S)Nc1ccccc1C returned PMI act hi M6P 1, PMI activator 0.9, TNAP act hiacc 1, TNAP inh no acc 5 and TNAP inh hi DEA -1.
Cc1ccc(CO/N=C/c2c(O)cc(C)oc2=O)cc1 was read as PMI act hi M6P 1.1, PMI activator 1.1, TNAP act hiacc 0.9, TNAP inh no acc 2 and TNAP inh hi DEA 6.
Screening CC1CC(C)(C)CC2(C1)NC(=S)N(c1ccccc1)N2 (configuration not stated) returned PMI act hi M6P 2*, PMI activator 1.7, TNAP act hiacc 1, TNAP inh no acc 10 and TNAP inh hi DEA -3.
